Laboratory results: ChEMBL document CHEMBL1166014, “Targeting efflux pumps-In vitro investigations with acridone derivatives and identification of a lead molecule for MDR modulation” (Bioorg Med Chem, 2010)
Converted amounts (≈) assume the structure as drawn. The source made the active and inactive calls. The calls are words filed in the database; no cut-off is given here.

How the values were obtained:
[1] = Binding affinity to P-gp at 0.05 uM after 30 mins by spectrophotometry
Outline: (§1)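 P-gp vesicles from DC-3F/ADX MDR cells; basal MgATP hydrolysis measured by PK/LDH-coupled NADH oxidation (PEP, NADH), with non-specific ATPase inhibitor; vesicles 5 min at 37 °C, compound added (final 0.05, 0.5, 5 µM) 5 min, MgATP then 20 min at 37 °C; A340 read twice 20 min apart; triplicate; verapamil, vinblastine, progesterone references.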

[2] = Binding affinity to P-gp at 5 uM after 30 mins by spectrophotometry; outline: as §1
[3] = Binding affinity to Mg2+ at 100 uM in HEPES buffer of pH 7.2 by spectrophotometry
Outline: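 Compound at 10^-4 M in 10^-2 M HEPES pH 7.2 titrated with Mg²⁺ (0–0.5 × 10^-4 M); absorbance changes at 270–310, 390–415 and 320–340 nm monitored; binding constant by Benesi–Hildebrand equation.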

[4] = Binding affinity to P-gp assessed as increase in basal protein activity at 0.5 uM after 30 mins by spectrophotometry; outline: as §1
ATP = assay: Binding affinity to ATP at 50 uM in HEPES buffer of pH 7.2 by spectrophotometry
Outline: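 UV-vis titration: compound held constant at 50 µM in HEPES pH 7.2, titrated with NaATP (from 10^-2 M stock) over 0–3 equiv; absorbance change followed; binding constant from Benesi–Hildebrand plot.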

[5] = Binding affinity to P-gp at 0.5 uM after 30 mins by spectrophotometry; outline: as §1
[6] = Binding affinity to P-gp assessed as increase in basal protein activity at 0.05 uM after 30 mins by spectrophotometry; outline: as §1
[7] = Binding affinity to P-gp assessed as increase in basal protein activity at 5 uM after 30 mins by spectrophotometry; outline: as §1
Candida albicans [8] = assay: Antifungal activity at Candida albicans CAI4 after 48 hrs by ELISA; type: functional; settings: CAI4, 48 h
Outline: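 Broth microdilution; CAI4 streaked on YEPD, 30 °C 24 h; compounds serially diluted twofold in YEPD, solvent diluted alongside; growth control column; 30 °C 48 h; OD600 on plate reader; MIC80 = concentration giving 80% growth inhibition vs no-compound growth.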

[9] = Partition coefficient, log P of the compound; type: physicochemical; settings: octanol/water
[10] = biological target: Multidrug resistance protein CDR1 (Candida albicans) (UniProt P43071); assay: Inhibition of CDR1-mediated efflux of rhodamine 6G in Candida albicans CAI4 at 800 ug/ml up to 60 mins by spectrofluorimetry in presence of 2 mM 2-deoxyglucose treated for 2 hrs before compound addition
Outline: (§2)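 C. albicans CAI4 secondary culture (YEPD, 30 °C, ~5 h) washed in PBS, 2% cell suspension de-energised with 2 mM 2-deoxyglucose on rocker 2 h; R6G loaded, cells pelleted, washed, resuspended in PBS with or without 2% glucose; compound at 800 µg/ml with MeOH/DMSO 1:1 solvent control; supernatant R6G fluorescence read (ex 529, em 553 nm) over time.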

[11] = biological target: T1, Multidrug resistance protein CDR2 (Candida albicans (strain SC5314 / ATCC MYA-2876) (Yeast)) (UniProt P78595); assay: Modulation of CDR2-mediated rhodamine 6G accumulation in Candida albicans CAI4 assessed as inhibition of fungal growth at 800 ug/ml after 48 hrs by spot assay
T1 sequence (whole entry): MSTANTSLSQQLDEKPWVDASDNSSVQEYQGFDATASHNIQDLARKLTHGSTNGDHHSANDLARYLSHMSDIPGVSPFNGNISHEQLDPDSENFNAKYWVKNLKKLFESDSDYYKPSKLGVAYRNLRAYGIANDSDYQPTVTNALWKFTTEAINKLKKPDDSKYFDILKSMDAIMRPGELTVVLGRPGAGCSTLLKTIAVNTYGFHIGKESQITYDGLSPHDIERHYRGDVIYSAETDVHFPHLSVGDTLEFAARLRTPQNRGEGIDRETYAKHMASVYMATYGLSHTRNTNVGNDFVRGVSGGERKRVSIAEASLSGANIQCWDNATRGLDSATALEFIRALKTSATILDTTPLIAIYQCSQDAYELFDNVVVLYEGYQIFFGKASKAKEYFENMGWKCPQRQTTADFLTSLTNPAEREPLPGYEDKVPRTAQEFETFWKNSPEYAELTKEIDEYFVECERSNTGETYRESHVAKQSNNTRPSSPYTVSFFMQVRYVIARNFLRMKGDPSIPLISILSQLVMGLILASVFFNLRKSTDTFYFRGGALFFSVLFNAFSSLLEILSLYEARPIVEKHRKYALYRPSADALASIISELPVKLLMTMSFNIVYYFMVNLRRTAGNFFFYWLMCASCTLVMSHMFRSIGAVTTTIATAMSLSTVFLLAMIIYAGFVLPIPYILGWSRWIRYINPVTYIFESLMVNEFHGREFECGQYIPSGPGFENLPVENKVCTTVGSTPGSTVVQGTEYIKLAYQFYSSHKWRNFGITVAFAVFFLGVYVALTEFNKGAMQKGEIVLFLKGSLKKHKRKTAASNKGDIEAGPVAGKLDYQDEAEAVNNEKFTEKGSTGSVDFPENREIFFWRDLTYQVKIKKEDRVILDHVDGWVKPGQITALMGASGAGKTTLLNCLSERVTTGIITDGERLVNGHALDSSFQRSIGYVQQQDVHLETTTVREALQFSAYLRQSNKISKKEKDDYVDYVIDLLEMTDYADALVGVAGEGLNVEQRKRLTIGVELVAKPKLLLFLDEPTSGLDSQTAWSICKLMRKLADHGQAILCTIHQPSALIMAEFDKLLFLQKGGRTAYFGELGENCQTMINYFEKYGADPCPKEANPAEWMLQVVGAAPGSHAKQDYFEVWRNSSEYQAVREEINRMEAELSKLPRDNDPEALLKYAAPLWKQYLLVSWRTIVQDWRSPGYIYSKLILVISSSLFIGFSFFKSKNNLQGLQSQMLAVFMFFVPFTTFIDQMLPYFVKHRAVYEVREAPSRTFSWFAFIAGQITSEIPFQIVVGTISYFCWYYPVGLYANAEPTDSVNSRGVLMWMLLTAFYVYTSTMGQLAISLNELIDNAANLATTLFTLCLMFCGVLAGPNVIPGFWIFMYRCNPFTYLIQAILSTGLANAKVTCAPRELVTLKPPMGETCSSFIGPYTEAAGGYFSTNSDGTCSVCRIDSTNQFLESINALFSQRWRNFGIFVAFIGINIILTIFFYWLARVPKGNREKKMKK
Outline: (§3)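 Spot assay: CAI4 grown in YEPD at 30 °C (16 h primary, 5 h secondary), diluted in 0.9% saline and spotted as 10⁵–10⁰ cells on YEPD agar containing compound plus R6G; solvent (MeOH/DMSO 1:1) and YEPD-only control plates; growth scored after 48 h at 30 °C.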

[12] = biological target: T1, Multidrug resistance protein CDR2 (Candida albicans (strain SC5314 / ATCC MYA-2876) (Yeast)); assay: Modulation of CDR2-mediated rhodamine 6G accumulation in Candida albicans CAI4 assessed as increase in R6G influx at 800 ug/ml after 180 mins by spectrofluorimetry
Outline: (§4)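 C. albicans CAI4 secondary culture (YEPD, 30 °C, ~5 h) washed in PBS, 2% suspension in PBS with 2 mM 2-deoxyglucose rocked 2 h; compound added at 800 µg/ml (MeOH/DMSO 1:1 solvent control), then R6G; aliquots over 0–180 min centrifuged, R6G left in supernatant measured as OD527.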

Candida albicans [13] = assay: Effect of membrane integrity of Candida albicans CAI4 at 800 ug/ml after 48 hrs by spot assay in presence of 300 ug/ml congo red; type: functional, organism-based
Outline: (§5)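 Spot assay on YEPD-agar plates containing compound (with Congo red or calcofluor white where applicable); solvent (MeOH/DMSO 1:1) and YEPD-only control plates; CAI4 primary culture 16 h, secondary 5 h at 30 °C from 4% inoculum, diluted in 0.9% saline; 10⁵ to 10⁰ cells spotted; 30 °C 48 h, growth scored.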

Candida albicans [14] = assay: Effect of membrane integrity of Candida albicans CAI4 at 800 ug/ml after 48 hrs by spot assay in presence of 300 ug/ml calcofluor white; type: functional, organism-based; outline: as §5
Candida albicans [15] = assay: Antifungal activity at Candida albicans CAI4 assessed as reduction in colony formation at 0.9 mg/ml after 48 hrs by spot assay; type: functional, organism-based; outline: as §5
[16] = biological target: T1, Multidrug resistance protein CDR2 (Candida albicans (strain SC5314 / ATCC MYA-2876) (Yeast)); assay: Inhibition of CDR2-mediated efflux of rhodamine 6G in Candida albicans CAI4 at 800 ug/ml up to 60 mins by spectrofluorimetry in presence of 2 mM 2-deoxyglucose treated for 2 hrs before compound addition; outline: as §2
Candida albicans [17] = assay: Antifungal activity at Candida albicans CAI4 assessed as inhibition of fungal growth at 1 mg/ml after 48 hrs by spot assay; type: functional, organism-based; outline: as §5
[18] = biological target: Multidrug resistance protein CDR1 (Candida albicans) (UniProt P43071); assay: Modulation of CDR1-mediated rhodamine 6G accumulation in Candida albicans CAI4 assessed as increase in R6G influx at 800 ug/ml after 180 mins by spectrofluorimetry; outline: as §4
[19] = biological target: Multidrug resistance protein CDR1 (Candida albicans) (UniProt P43071); assay: Modulation of CDR1-mediated rhodamine 6G accumulation in Candida albicans CAI4 assessed as inhibition of fungal growth at 800 ug/ml after 48 hrs by spot assay; outline: as §3
Candida albicans [20] = assay: Antifungal activity at Candida albicans CAI4 assessed as inhibition of fungal growth at 0.9 mg/ml after 48 hrs by spot assay; type: functional, organism-based; outline: as §5
Candida albicans [21] = assay: Antifungal activity at Candida albicans CAI4 assessed as reduction in colony formation at 1 mg/ml after 48 hrs by spot assay; type: functional, organism-based; outline: as §5

Multidrug resistance protein CDR1 (Candida albicans), sequence (P43071 whole entry, looked up): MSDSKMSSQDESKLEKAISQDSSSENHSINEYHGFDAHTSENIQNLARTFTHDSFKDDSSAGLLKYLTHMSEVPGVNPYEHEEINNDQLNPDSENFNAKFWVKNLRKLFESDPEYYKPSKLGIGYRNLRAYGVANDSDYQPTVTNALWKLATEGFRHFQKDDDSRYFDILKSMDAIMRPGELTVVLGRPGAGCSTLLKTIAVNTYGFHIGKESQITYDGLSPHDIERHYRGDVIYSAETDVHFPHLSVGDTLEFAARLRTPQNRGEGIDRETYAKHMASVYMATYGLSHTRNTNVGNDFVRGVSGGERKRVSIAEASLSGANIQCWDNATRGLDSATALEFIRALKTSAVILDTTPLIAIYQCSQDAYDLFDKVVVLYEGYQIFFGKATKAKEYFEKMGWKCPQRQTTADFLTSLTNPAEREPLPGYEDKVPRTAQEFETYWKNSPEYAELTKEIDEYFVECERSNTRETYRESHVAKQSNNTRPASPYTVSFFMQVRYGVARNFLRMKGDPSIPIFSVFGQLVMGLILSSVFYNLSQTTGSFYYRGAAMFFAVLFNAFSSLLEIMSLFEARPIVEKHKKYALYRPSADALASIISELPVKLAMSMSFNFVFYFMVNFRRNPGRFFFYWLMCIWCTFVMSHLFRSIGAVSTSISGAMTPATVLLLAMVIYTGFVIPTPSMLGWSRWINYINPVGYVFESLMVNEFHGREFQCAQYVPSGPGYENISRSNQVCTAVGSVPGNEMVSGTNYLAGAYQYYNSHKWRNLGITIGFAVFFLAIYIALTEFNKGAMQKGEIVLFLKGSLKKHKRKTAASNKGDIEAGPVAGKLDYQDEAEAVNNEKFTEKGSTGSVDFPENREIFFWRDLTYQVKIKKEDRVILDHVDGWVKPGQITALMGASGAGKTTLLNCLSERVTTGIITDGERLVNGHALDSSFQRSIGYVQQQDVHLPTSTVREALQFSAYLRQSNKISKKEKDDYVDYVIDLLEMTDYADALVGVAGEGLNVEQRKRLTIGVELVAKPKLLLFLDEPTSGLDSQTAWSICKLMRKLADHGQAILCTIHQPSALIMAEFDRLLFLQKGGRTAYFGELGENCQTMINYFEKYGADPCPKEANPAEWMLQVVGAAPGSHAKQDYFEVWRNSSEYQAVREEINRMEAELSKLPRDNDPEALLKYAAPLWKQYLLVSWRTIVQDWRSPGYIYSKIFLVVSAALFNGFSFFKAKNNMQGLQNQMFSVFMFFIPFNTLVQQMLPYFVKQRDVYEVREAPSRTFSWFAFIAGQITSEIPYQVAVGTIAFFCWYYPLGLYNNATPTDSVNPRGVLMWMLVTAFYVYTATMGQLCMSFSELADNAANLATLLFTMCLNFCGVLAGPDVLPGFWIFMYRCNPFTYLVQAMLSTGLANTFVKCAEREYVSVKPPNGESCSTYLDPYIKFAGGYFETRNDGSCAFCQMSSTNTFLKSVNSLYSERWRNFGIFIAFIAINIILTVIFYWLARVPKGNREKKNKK

| Compound | RBA [1] | RBA [2] | Ka [3] | Activity [4] | Ka (ATP) | RBA [5] | Activity [6] | Activity [7] | MIC80 (Candida albicans [8]) | also measured |
| --- | --- | --- | --- | --- | --- | --- | --- | --- | --- | --- |
| O=C(O)c1cccc2c(=O)c3ccccc3n(CC(O)CN3CCCCC3)c12 (stereo unspecified) | 1.57 | 2.44 | 19.7 ×10⁵ /M | 66% | inactive | 1.66 | 57% | 144% |  |  |
| O=c1c2ccccc2n(CC(O)CN2CCCCC2)c2c(Cl)cccc12 (stereo unspecified) |  |  | 1.48 ×10⁵ /M |  | 5 ×10⁵ /M |  |  |  | > 3000 µg/mL |  |
| O=c1c2ccccc2n(CC(O)CN2CCCC2)c2c(Cl)cccc12 (stereo unspecified) |  |  | 0.95 ×10⁵ /M |  | 6.57 ×10⁵ /M |  |  |  | > 3000 µg/mL |  |
| CC[C@]1(O)C[C@@H]2CN(CCc3c([nH]c4ccccc34)[C@@](C(=O)OC)(c3cc4c(cc3OC)N(C)[C@H]3[C@@](O)(C(=O)OC)[C@H](OC(C)=O)[C@]5(CC)C=CCN6CC[C@]43[C@@H]65)C2)C1 | 0.98 | 1.21 |  |  |  | 1.37 |  |  |  |  |
| CCN(CC)CC(O)Cn1c2ccccc2c(=O)c2cccc(Cl)c21 (stereo unspecified) |  |  | 0.39 ×10⁵ /M |  | 7.9 ×10⁵ /M |  |  |  | 1500 µg/mL (≈ 4.18 mM) |  |
| O=C(O)c1cccc2c(=O)c3ccccc3n(CC(O)CN3CCOCC3)c12 (stereo unspecified) | 1.63 | 2.66 | 3.82 ×10⁵ /M | 100% | inactive | 2 | 63% | 166% |  | logP [9]: 0.6 |
| O=c1c2ccccc2n(CC(O)CN2CCOCC2)c2c(Cl)cccc12 (stereo unspecified) |  |  | 17.1 ×10⁵ /M |  | 4.08 ×10⁵ /M |  |  |  | > 3000 µg/mL |  |
| O=c1c2ccccc2n(CC(O)CN2CCC(N3CCCCC3)CC2)c2c(Cl)cccc12 (stereo unspecified) |  |  | 18.6 ×10⁵ /M |  | 11 ×10⁵ /M |  |  |  | > 3000 µg/mL |  |
| CC(C)N(CC(O)Cn1c2ccccc2c(=O)c2cccc(C(=O)O)c21)C(C)C (stereo unspecified) | 1.53 | 2.05 | 2 ×10⁵ /M | 60% | inactive | 1.6 | 53% | 105% |  |  |
| O=C(O)c1cccc2c(=O)c3ccccc3n(CC(O)CN3CCCC3)c12 (stereo unspecified) | 1.6 | 2 | 1.5 ×10⁵ /M | 85% | inactive | 1.85 | 60% | 100% | 781 µg/mL (≈ 2.13 mM) | inhibition [10]: Active; inhibition [11]: Active; inhibition [12]: Active; inhibition (Candida albicans [13]): inactive; inhibition (Candida albicans [14]): inactive; inhibition (Candida albicans [15]): Active; inhibition [16]: Active; inhibition (Candida albicans [17]): inactive; inhibition [18]: Active; inhibition [19]: Active; inhibition (Candida albicans [20]): inactive; inhibition (Candida albicans [21]): Active |
| CC(C)N(CC(O)Cn1c2ccccc2c(=O)c2cccc(Cl)c21)C(C)C (stereo unspecified) |  |  | 2.2 ×10⁵ /M |  | 1.42 ×10⁵ /M |  |  |  | > 3000 µg/mL |  |
| CC(=O)[C@H]1CC[C@H]2[C@@H]3CCC4=CC(=O)CC[C@]4(C)[C@H]3CC[C@]12C | 1 | 1.42 |  |  |  | 1.11 |  |  |  |  |
| CCN(CC)CC(O)Cn1c2ccccc2c(=O)c2cccc(C(=O)O)c21 (stereo unspecified) | 1.65 | 2.12 | 7.74 ×10⁵ /M | 70% | inactive | 1.7 | 65% | 112% |  |  |
| COc1ccc(CCN(C)CCCC(C#N)(c2ccc(OC)c(OC)c2)C(C)C)cc1OC (stereo unspecified) | 1.11 | 2.8 |  |  |  | 2.01 |  |  |  |  |
